molecular target: Replicase polyprotein 1ab (Severe acute respiratory syndrome coronavirus 2) (UniProt P0DTD1); assay: Inhibition of SARS-CoV-2 main protease at 50 uM using Dabcy1-KTSAVLQSGFRKM-E-Edans-NH2 as substrate incubated for 10 mins followed by substrate addition by FRET assay relative to control
Procedure, shortened: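 Mpro, 0.5 µM final, in pH 7.3 buffer (20 mM Tris-HCl, 100 mM NaCl, 1 mM EDTA, 1 mM DTT) preincubated with compound (50 µM final, from DMSO stock) at 37 °C for 10 min. Reaction started with FRET substrate solution at 20 µM. Read ex 360/em 460 nm. Inhibition is from the initial linear ΔRFU/s versus a DMSO-only control. Triplicate, mean ± SD.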

Structure (SMILES)	inhibition
Cc1cccc(Nc2nc(C(=O)N3CCc4ccccc43)nc3ccccc23)c1	45.7%
Cn1c2ccccc2c2cc([C@@H]3N[C@H](C(=O)O)Cc4c3[nH]c3ccccc43)ccc21	6.54%
Cc1cc(C)nc(-n2nc(C)c3c2NC(=O)C[C@@H]3c2ccc3ccccc3c2)n1	7.54%
Cc1ccc2c(c1)NC1(CCN(C(=O)Cc3ccc(F)cc3)CC1)c1cccn1-2	6.29%
Cc1cccc2[nH]c([C@H]3CCCN(C(=O)c4nc5ccccn5c4F)C3)nc12	11.1%
O=C1C[C@H](c2ccc(Cl)cc2)N2N=C(N3C(=O)[C@H]4CCCC[C@H]4C3=O)NC2=N1	8.84%
Cc1ccc(-n2nc(C)c3c(C)cc(OCc4ccc5nonc5c4)nc32)cc1	5.26%
CC(=O)N1N=C(c2cc(-c3ccccc3)nc3ccccc23)O[C@H]1c1ccccc1	14.3%
O=C(c1cc2nccc(-c3ccc4ccccc4c3)n2n1)N1CCN2CCC[C@H]2C1	9.38%
Fc1ccc([C@H]2Oc3ccccc3[C@H]3CC(c4ccc5c(c4)OCO5)=NN32)cc1	6.87%
CC1=NN(c2ccc3ccccc3c2)C(=O)/C1=C1/C(=O)Nc2ccc(Cl)cc21	16.6%
O=C(NCc1ccc2c(c1)OCO2)c1ccc2nc3[nH]c4ccccc4c3nc2c1	35.6%
O=C(CN1C(=O)c2ccccc2N2C(=O)c3ccccc3[C@H]12)Nc1cccc(O)c1	5.21%
Cc1cccc2cc(-c3c4cn[nH]c4nc4c3oc3c(O)c(O)ccc34)c(=O)[nH]c12	76.6%
O=C(c1ccc2ccccc2n1)N1CCc2c(nc(-c3ccccc3)[nH]c2=O)C1	1.16%
Cn1c2ccccc2c(=O)c2c1nc(Cc1ccccc1)n1c3ccccc3nc21	7.42%
O=c1oc2ccccc2c(O)c1[C@H]1c2ncccc2-c2c1c(=O)oc1ccccc21	8.23%
